Consider 167 variants from the RNAGym collection of RNA variant scans (doi:10.1126/science.aae0568).

This sample holds only a part of the variants without activity.

B1: tRNA (parent)
chain: GUUCCGUUGGCGUAAUGGUAACGCGUCUCCCUCCUAAGGAGAAGACUGCGGGUUCGAGUCCCGUACGGAACG

The variants in this data set derive from B1. Put plainly: yeast fitness relative to wild type (ratio to wild type); higher = fitter; tRNA-Arg(CCU), competitive growth, 37 C, YPD. A digest of the protocol: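 Genotype frequency changes were the basis for Darwinian fitness relative to wild type. The frequencies came from 100-nucleotide paired-end sequencing of gene amplicons from the start population and each end population of pooled yeast strains with tRNA-Arg(CCU) gene variants at the native locus. Competition ran in YPD at 37°C for 24 hours in six replicates, genotypes needed ≥ 100 starting reads, and estimates < 0.5 were set to 0.5.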
On to A14C U16C C62U A65U, for which the yeast fitness was no more than 0.5.
In the case of A14C G18C U28A C30G A43G A57G C60U A65C G67U it was 0.557; in that of A14G U16G C24G U26C G50C A65U, no more than 0.5; in that of A14C G18A G48A C60G, 0.558.
The same measure for A14C G18C G56A: no more than 0.5; for A14C G25C C66U: 0.531.
The same measure for A14G A15C G51C C61G: no more than 0.5.
As to A14C G48C, the yeast fitness worked out at 0.658.
Turning to A14G A21C A65C, the yeast fitness was determined as 0.539.
The same measure for A14G A20C A40C A45G C46A: no more than 0.5; for A14G A15U C34U: 0.505; for A14G A70U: 0.662.
The same measure for A14G C34G A43C C62U: no more than 0.5; for A14G C34G A43C C62A C66A: no more than 0.5; for A14G C30A C34A A43C A65C A70C: no more than 0.5.
In the case of A14G G51A U54C it was no more than 0.5; in that of A14G A20U C29G C33U, 0.543; in that of A14G C31A A43G, 0.679.
Consider A14G G68A, for which the yeast fitness was 0.653.
In the case of A14G A20C C33A A70G it was no more than 0.5; in that of A14G G17C C22G, no more than 0.5.
The same measure for A14G A21C U35A A43G: no more than 0.5.
A14G G38A C60U G67C: the yeast fitness is no more than 0.5.
In the case of A14G A15G U54C it was 0.569; in that of A14G A36U C46G C62A A69C, no more than 0.5; in that of A14G G23A U54G, no more than 0.5.
The same measure for A14C U47C A57C: no more than 0.5; for A14G G39A A43U: 0.643; for A14G U26A: 0.989.
The same measure for A14G C24U C49U: 0.675; for A14G C22G U35G A40C A70G: no more than 0.5.
Turning to A14G U28G G41C G48A U64C, the yeast fitness is no more than 0.5.
For A14C U53A A65C A70G, the yeast fitness came to 0.587.
As for A14G C24G G50A C55G, the yeast fitness is no more than 0.5.
A14C U19G U32A G52C: the yeast fitness is no more than 0.5.
Regarding A14G C31G, the yeast fitness was determined as 0.945.
In the case of A14G A43C G52C it was no more than 0.5; in that of A14C U16A C66U, no more than 0.5; in that of A14G A37C, 0.73.
The same measure for A14G C29A A37G: no more than 0.5; for A14G G52C: 0.577; for A14G G18A U26A U32C: no more than 0.5.
In the case of A14G C27G A65U G68U it was no more than 0.5; in that of A14C U26A C34U C55G, 0.519.
For A14G G23A C60A, the yeast fitness was no more than 0.5.
The same measure for A14G A20C A36U G39C: no more than 0.5; for A14G U19C: 0.919.
The same measure for A14G U19A C55U: no more than 0.5; for A14G U16G C24G U26C U47G G50C C66A: no more than 0.5.
In the case of A14G C24G G52A it was no more than 0.5; in that of A14G U19G G48C, 0.736.
Take A14G C31U C33U A45C G48A: the yeast fitness turned out to be 0.626.
In the case of A14C G25A A37U A42G it was no more than 0.5; in that of A14G C30A C34G, 0.508.
In the case of A14G C31A G44C C60G it was no more than 0.5; in that of A14G C31G A43U C46G A70U, no more than 0.5; in that of A14G C29G A36U C46G, no more than 0.5.
In the case of A14C G18C it was 0.542; in that of A14G A69G, 0.821.
As to A14G A69U, the yeast fitness is 0.921.
Regarding A14G C24G G44C G58C G68U, the yeast fitness is no more than 0.5.
The same measure for A14G G39A G51C: no more than 0.5; for A14G G58C A70U: 0.892.
In the case of A14C G51C U59G it was no more than 0.5; in that of A14G G23A A36G C66U, no more than 0.5; in that of A14C U64C, 0.935.
In the case of A14G C29A C31A A40C G44A U59A it was no more than 0.5; in that of A14C G25A A40C C46U, no more than 0.5.
With A14G A15U G50U U64G, the yeast fitness came to 0.542.
Turning to A14G C24G C31U C55A, the yeast fitness was found to be 0.552.
In the case of A14G C27A A45U G67C it was 0.521.
On to A14G A43U, for which the yeast fitness amounted to 0.803.
The same measure for A14G A43C: 0.823.
A14C G44A C46A G52A C66U: the yeast fitness is no more than 0.5.
The same measure for A14G C24U G52A C60U: no more than 0.5; for A14G A15C C30U G56C A69C: no more than 0.5.
In the case of A14G U28A A45C U53A it was no more than 0.5; in that of A14G A37C A65G, 0.659.
The same measure for A14G U16A C24G G51A: 0.511; for A14G G18C C30U C34U C61G: no more than 0.5.
As for A14C U19G C31G C33U A42G G48A G52A, the yeast fitness was no more than 0.5.
In the case of A14G A15U G25C U54A it was no more than 0.5; in that of A14C G17C C31U A37C, 0.577.
In the case of A14C G17A G68A it was 0.522.
In the case of A14G U53C G67C it was no more than 0.5; in that of A14C G18C C29U A65C, no more than 0.5; in that of A14G A42C C62A, no more than 0.5.
As to A14C G17A G23A C29G A42C G56A C62U, the yeast fitness is no more than 0.5.
The same measure for A14G U35G A37U: no more than 0.5.
The same measure for A14G A15C A37C C46A A69U: no more than 0.5; for A14G C61U: 0.934.
Consider A14C G25A, for which the yeast fitness was found to be 0.889.
In the case of A14C G25C it was 0.583; in that of A14G C29U G41A U54G C55U A69U, no more than 0.5.
In the case of A14G C30U C46U G50A A69G it was 0.704.
The same measure for A14G C62G: 0.688; for A14G U19C G38C G44C C46A: 0.704.
In the case of A14C G56C, the yeast fitness worked out at 0.567.
In the case of A14G G38A A40C G50A U54A it was 0.523.
The same measure for A14G A57G G68C: 0.616.
The same measure for A14G G17C G39A A69C: no more than 0.5; for A14G U19C A21U: 0.503; for A14C G68U: 0.583.
A14G C22G U35A: the yeast fitness stood at 0.61.
As to A14C U47C C66U, the yeast fitness was no more than 0.5.
In the case of A14G C31U G68C it was no more than 0.5; in that of A14G U35C A57G, no more than 0.5; in that of A14G A40U C55A G68U, no more than 0.5.
For the variant A14G U26A C27G C62A, the yeast fitness is 0.571.
The same measure for A14G U53G G56A C61U: 0.656.
In the case of A14G A40U A65C it was 0.533.
In the case of A14G C30G A45G it was 0.585.
A14G A42U: the yeast fitness was 0.873.
In the case of A14G A20G A69C, the yeast fitness amounted to 0.528.
In the case of A14G C24U A43C A70U, the yeast fitness is no more than 0.5.
Consider A14G C22G C30G G68A, for which the yeast fitness is no more than 0.5.
The same measure for A14G C24G C31U C55A C61A: no more than 0.5; for A14C U16A U26C C66U A69C: no more than 0.5.
The same measure for A14G G18C C31A: no more than 0.5; for A14G C30U C46A G50A: no more than 0.5; for A14C G25A C33G A36U A45G G52C: no more than 0.5.
Regarding A14C U16C G51C G58A C60A, the yeast fitness was no more than 0.5.
In the case of A14G C46A it was 0.873; in that of A14G G17A A57C, no more than 0.5.
In the case of A14G G39C G51A it was no more than 0.5; in that of A14G A15C C24G A45G, no more than 0.5; in that of A14G C29G C33U, 0.55.
The same measure for A14G A15C C46A U64G A65U: no more than 0.5.
A14G U19C G67A: the yeast fitness stood at 0.76.
In the case of A14G U32G it was 0.597.
In the case of A14C U16G A21G A70U it was no more than 0.5; in that of A14G U19A C34U C66U, 0.538; in that of A14C G25C G52A C66U, no more than 0.5.
On to A14G C22A C29U G56C G58C C66U, for which the yeast fitness is no more than 0.5.
In the case of A14G C34G C60G A70C it was no more than 0.5; in that of A14G C24G C31U C55G G63C, no more than 0.5.
For the variant A14G G44C G58A A65G, the yeast fitness came out at 0.553.
In the case of A14G A36U G50A C62G it was no more than 0.5; in that of A14G C27U C49A U53A C61U, no more than 0.5.
In the case of A14C U28A U53G it was 0.57; in that of A14G C55G, 0.583.
In the case of A14G A36U G39A C60G it was no more than 0.5; in that of A14G C24G A42C G63A, no more than 0.5.
As for A14G C30A C34A A43C C62U, the yeast fitness is no more than 0.5.
The same measure for A14G U47C A69C: 0.706; for A14G G41A U47A C62A: no more than 0.5; for A14C U54A U59C C61G: no more than 0.5.
The same measure for A14C U32G U47C C55G: no more than 0.5.
The same measure for A14G U28C U32C C33U G56A: no more than 0.5; for A14G A21U C30A A36U C60U A69C: no more than 0.5; for A14C U19A A21G C31U: no more than 0.5.
For A14C U19C C27A A43G, the yeast fitness was no more than 0.5.
The same measure for A14C G44C A70C: 0.56.
The same measure for A14G U28A: 0.705.
The same measure for A14G C24G C31U G68A: no more than 0.5; for A14G U26G G39A: no more than 0.5.
As to A14G G18A, the yeast fitness is 0.63.
In the case of A14G A36C it was 0.561; in that of A14G A36U, 0.658.
The same measure for A14C G58A: 0.868.
In the case of A14C U16C G44A U54C C61U A69C it was no more than 0.5; in that of A14G G23C C55U C61U A65U, 0.558; in that of A14G A36U C46A G51A, no more than 0.5.
In the case of A14G G51A A57C, the yeast fitness is 0.742.
The same measure for A14G A21U G56C G68C: 0.637; for A14C U28A U54C G56C G58A: no more than 0.5; for A14G C30U A45U: 0.675.
